Assay results reported in ChEMBL document CHEMBL1145040, “Biaryl analogues of conformationally constrained tricyclic tropanes as potent and selective norepinephrine reuptake inhibitors: synthesis and evaluation of their uptake inhibition at monoamine transporter sites” (J Med Chem, 2003).

Tests used:
[1] = molecular target: Sodium-dependent dopamine transporter (Rattus norvegicus, UniProt P23977); test: Ability to inhibit [3H]DA reuptake at dopamine transporter from rat brain
Procedure, shortened: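 Rat brain P2 synaptosomes in modified KRH buffer (pH 7.4, nialamide); drug preincubation 30 min at 4 °C, then 15 min at 37 °C. [3H]DA (~5 nM final) uptake for 5 min, ended with cold sodium-free buffer, GF/C filtration and scintillation counting.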

[2] = molecular target: Norepinephrine transporter (Rattus norvegicus, UniProt Q9WTR4); test: Ability to inhibit [3H]NE reuptake at norepinephrine transporter from rat brain
Procedure, shortened: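 Synaptosomes (P2, rat brain) in modified KRH buffer (pH 7.4, nialamide) with drug, 30 min at 4 °C then 15 min at 37 °C. [3H]NE (9 nM final) uptake for 5 min; terminated by cold sodium-free buffer, GF/C filtration and scintillation counting. Specific uptake defined with 3 μM desipramine.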

[3] = molecular target: Sodium-dependent serotonin transporter (Rattus norvegicus, UniProt P31652); test: Ability to inhibit [3H]5-HT reuptake at serotonin transporter from rat brain
Procedure, shortened: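 P2 synaptosomes from rat brain in modified KRH buffer (pH 7.4, nialamide), preincubated with drug 30 min at 4 °C, then 15 min at 37 °C. [3H]5-HT (~5 nM final) added for 5 min; stopped with cold sodium-free buffer, then GF/C filtration and scintillation counting. Nonspecific uptake set with 10 μM fluoxetine.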

[4] = molecular target: Monoamine transporters; Norepinephrine & serotonin (Rattus norvegicus) (UniProt P31652+Q9WTR4); test: Uptake ratio at norepinephrine to serotonin transporters from rat brain
Procedure, shortened: (§1)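 Selectivity ratios calculated from Ki values of the rat brain synaptosomal [3H]DA, [3H]5-HT and [3H]NE uptake inhibition assays.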

[5] = molecular target: Monoamine transporters; serotonin & dopamine (Rattus norvegicus) (UniProt P31652+P23977); test: Uptake ratio at serotonin to dopamine transporters from rat brain; procedure, shortened: as §1
[6] = molecular target: Monoamine transporters; Norepininephrine & dopamine (Rattus norvegicus) (UniProt P23977+Q9WTR4); test: Uptake ratio at norepinephrine to dopamine transporters from rat brain; procedure, shortened: as §1

Sequence of Monoamine transporters; serotonin & dopamine (Rattus norvegicus) (P23977 whole entry, looked up): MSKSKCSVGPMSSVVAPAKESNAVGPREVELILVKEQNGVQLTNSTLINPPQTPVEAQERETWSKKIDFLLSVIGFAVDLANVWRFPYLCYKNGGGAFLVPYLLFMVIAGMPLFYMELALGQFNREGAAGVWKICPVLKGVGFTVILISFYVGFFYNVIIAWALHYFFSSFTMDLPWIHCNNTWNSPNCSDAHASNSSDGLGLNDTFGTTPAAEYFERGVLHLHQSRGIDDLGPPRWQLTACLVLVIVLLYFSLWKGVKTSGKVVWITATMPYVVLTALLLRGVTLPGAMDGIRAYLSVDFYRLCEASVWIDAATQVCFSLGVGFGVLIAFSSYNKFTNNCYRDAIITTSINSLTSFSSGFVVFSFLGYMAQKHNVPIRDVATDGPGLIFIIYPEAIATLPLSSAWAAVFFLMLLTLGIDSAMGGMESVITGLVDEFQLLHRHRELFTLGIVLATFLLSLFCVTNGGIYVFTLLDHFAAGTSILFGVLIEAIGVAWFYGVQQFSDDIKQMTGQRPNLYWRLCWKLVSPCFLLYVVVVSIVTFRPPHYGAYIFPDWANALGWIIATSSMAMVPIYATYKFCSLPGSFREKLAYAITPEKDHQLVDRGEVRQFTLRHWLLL
Sequence of Monoamine transporters; serotonin & dopamine (Rattus norvegicus) (P31652 whole entry, looked up): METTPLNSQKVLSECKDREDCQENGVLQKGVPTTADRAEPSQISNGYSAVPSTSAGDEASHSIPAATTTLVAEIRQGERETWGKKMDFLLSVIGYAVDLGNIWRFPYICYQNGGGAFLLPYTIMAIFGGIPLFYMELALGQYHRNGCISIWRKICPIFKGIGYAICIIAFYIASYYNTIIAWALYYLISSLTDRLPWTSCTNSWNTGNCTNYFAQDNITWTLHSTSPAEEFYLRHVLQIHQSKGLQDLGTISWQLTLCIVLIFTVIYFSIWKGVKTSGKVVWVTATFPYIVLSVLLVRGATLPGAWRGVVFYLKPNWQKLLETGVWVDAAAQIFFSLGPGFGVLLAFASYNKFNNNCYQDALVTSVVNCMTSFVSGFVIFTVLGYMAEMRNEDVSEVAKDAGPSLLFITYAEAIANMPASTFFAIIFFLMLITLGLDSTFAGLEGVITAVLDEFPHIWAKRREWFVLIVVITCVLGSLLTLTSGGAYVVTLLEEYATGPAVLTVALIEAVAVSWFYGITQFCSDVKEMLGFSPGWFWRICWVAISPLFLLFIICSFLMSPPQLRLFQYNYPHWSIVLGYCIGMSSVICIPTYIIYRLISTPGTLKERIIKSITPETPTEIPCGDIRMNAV
Sequence of Sodium-dependent dopamine transporter (P23977 whole entry): as the sequence (P23977 whole entry, looked up) above
Sequence of Norepinephrine transporter (Q9WTR4 whole entry): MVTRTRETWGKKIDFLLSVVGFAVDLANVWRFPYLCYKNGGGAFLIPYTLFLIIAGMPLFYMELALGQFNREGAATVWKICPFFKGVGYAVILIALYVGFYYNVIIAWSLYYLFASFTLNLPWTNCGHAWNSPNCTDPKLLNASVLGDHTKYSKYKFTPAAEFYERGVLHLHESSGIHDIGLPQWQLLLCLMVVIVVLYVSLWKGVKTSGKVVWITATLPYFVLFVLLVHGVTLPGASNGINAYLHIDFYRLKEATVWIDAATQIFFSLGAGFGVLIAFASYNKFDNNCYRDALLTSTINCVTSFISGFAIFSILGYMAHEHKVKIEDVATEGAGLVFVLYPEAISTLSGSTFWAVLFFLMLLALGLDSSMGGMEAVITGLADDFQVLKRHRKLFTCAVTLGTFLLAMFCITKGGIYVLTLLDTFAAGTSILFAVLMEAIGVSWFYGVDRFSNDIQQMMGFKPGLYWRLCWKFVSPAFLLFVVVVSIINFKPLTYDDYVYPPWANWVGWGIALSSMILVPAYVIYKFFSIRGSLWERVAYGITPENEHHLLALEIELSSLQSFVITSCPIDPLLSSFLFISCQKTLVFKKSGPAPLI
Sequence of Sodium-dependent serotonin transporter (P31652 whole entry): as the sequence (P31652 whole entry, looked up) above

SMILES | Ki [1] [nM] | Ki [2] [nM] | Ki [3] [nM] | Ratio [4] | Ratio [5] | Ratio [6]
COC(=O)C1C2CCC3CCC1N(C/C2=C\c1ccc(-c2ccc(N(C)C)cc2)cc1)C3 (centres undefined) | 1050 | 57.9 | 1000 | 0.06 | 0.95 | 0.05
COC(=O)C1C2CCC3CCC1N(C/C2=C\c1ccc(-c2ccc(C)s2)cc1)C3 (centres undefined) | 674 | 22.5 | 200 | 0.11 | 0.3 | 
COC(=O)C1C2CCC3CCC1N(C/C2=C\c1ccc(-c2ccc(C)cc2)cc1)C3 (centres undefined) | 214 | 22.7 | 1490 | 0.02 | 6.97 | 0.11
COC(=O)C1C2CCC3CCC1N(C/C2=C\c1ccc(-c2ccc(I)cc2)cc1)C3 (centres undefined) | 377 | 114 | 660 |  | 1.75 | 0.3
COC(=O)C1C2CCC3CCC1N(C/C2=C\c1ccc(-c2cc(Cl)cc(Cl)c2)cc1)C3 (centres undefined) | 106 | 61 | 383 | 0.16 | 3.62 | 0.58
COC(=O)C1C2CCC3CCC1N(C/C2=C\c1ccc(-n2cccc2)cc1)C3 (centres undefined) | 568 | 45.9 | 149 | 0.31 | 0.26 | 0.08
COC(=O)C1C2CCC3CCC1N(C/C2=C\c1ccc(-c2ccc(Cl)cc2Cl)cc1)C3 (centres undefined) | 1590 | 466 | 393 | 1.19 | 0.25 | 0.29
CC(=O)OCC1C2CCC3CCC1N(C/C2=C\c1ccc(-c2ccccc2)cc1)C3 (centres undefined) | 165 | 57 | 46 | 1.24 | 0.28 | 0.35
O=C(OCC1C2CCC3CCC1N(C/C2=C\c1ccc(-c2ccc(Cl)c(Cl)c2)c(Cl)c1)C3)c1ccccc1 (centres undefined) | 5640 | > 10000 | 956 |  | 0.17 | 
COC(=O)C1C2CCC3CCC1N(C/C2=C\c1ccc(-c2cccc(Cl)c2)cc1)C3 (centres undefined) | 89 | 17.5 | 213 | 0.08 | 2.4 | 0.2
COC(=O)[C@@H]1C2CCC3CCC1N(C/C2=C\c1ccc(-c2ccccc2)cc1)C3 (some centres undefined) | 477 | 12 | 614 | 0.02 | 1.29 | 0.02
OC[C@@H]1C2CCC3CCC1N(C/C2=C\c1ccc(-c2ccccc2)cc1)C3 (some centres undefined) | 1300 | 183 | 1540 | 0.12 | 1.19 | 0.14
COC(=O)C1C2CCC3CCC1N(C/C2=C\c1ccc(-c2ccc(OC)cc2)cc1)C3 (centres undefined) | 841 | 39 | 3390 | 0 | 4.04 | 0.05
COC(=O)C1C2CCC3CCC1N(C/C2=C\c1ccc(-c2ccc(Cl)c(Cl)c2)cc1)C3 (centres undefined) | 236 | 9.7 | 239 | 0.04 | 1.01 | 0.04
COC(=O)C1C2CCC3CCC1N(C/C2=C\c1ccc(-c2ccsc2)cc1)C3 (centres undefined) | 277 | 20.5 | 145 | 0.14 | 0.52 | 0.07
COC(=O)C1C2CCC3CCC1N(C/C2=C\c1ccc(-c2ccccc2)s1)C3 (centres undefined) | 179 | 13.5 | 71 | 0.19 | 0.4 | 0.08
COC(=O)C1C2CCC3CCC1N(C/C2=C\c1ccc(-c2ccccc2)c(Cl)c1)C3 (centres undefined) | 4260 | 991 | 366 | 2.71 | 0.09 | 0.23
COC(=O)C1C2CCC3CCC1N(C/C2=C\c1ccc(-c2ccc(C(F)(F)F)cc2)cc1)C3 (centres undefined) | 3130 | 1150 | 2210 | 0.52 | 0.71 | 0.37
COC(=O)C1C2CCC3CCC1N(C/C2=C\c1ccc(-c2ccco2)cc1)C3 (centres undefined) | 98 | 13.9 | 248 | 0.06 | 2.54 | 0.14
COC(=O)C1C2CCC3CCC1N(C/C2=C\c1ccc(-c2ccc(OC)cc2)s1)C3 (centres undefined) | 317 | 10.3 | 531 | 0.02 | 1.43 | 0.03
COC(=O)C1C2CCC3CCC1N(C/C2=C\c1ccc(-c2ccc(Cl)cc2)cc1)C3 (centres undefined) | 417 | 739 | 1260 | 0.59 | 3.03 | 1.77
COC(=O)C1C2CCC3CCC1N(C/C2=C\c1ccc(-c2cccs2)cc1)C3 (centres undefined) | 155 | 19.8 | 73 | 0.27 | 0.47 | 0.13
COC(=O)C1C2CCC3CCC1N(C/C2=C\c1ccc(-c2ccc(C#N)cc2)cc1)C3 (centres undefined) | 47 | 32.4 | 909 | 0.04 | 19.3 | 0.69
